Test results as given in PMC5307915 (Pharmacognosy Magazine, 2017).

Key:
purified human IDO [1] = molecular target: T1, purified human IDO (Homo sapiens, UniProt P14902); test: Determination of inhibition pattern of IDO inhibitors; assay type: biochemical
Outline: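 Same kynurenine assay with purified human IDO (37°C, 1 h, Ehrlich's reagent, A480), run at five L-tryptophan concentrations crossed with four inhibitor concentrations, including zero. Mode of inhibition was taken from Lineweaver-Burk plots. Ki was calculated from the y-intercept, (1 + [I]/Ki)/Vmax. Independent measurements, at least triplicate.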

purified human IDO [2] = molecular target: T1, purified human IDO; test: IDO assay; assay type: biochemical; conditions: for inhibition at 100 µM: read-out: IDO inhibition at 100 μM (%)
Outline: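 Test compound, serially diluted in DMSO, mixed with 1 μg purified human IDO in 50 mM potassium phosphate, pH 6.5. Ascorbic acid, methylene blue, catalase and 200 μM L-tryptophan added; 1 h at 37°C. Stopped with 30% TCA, 15 min at 65°C, then centrifuged. Supernatant mixed 1:1 with Ehrlich's reagent at RT; kynurenine read at 480 nm. Screened at 100 μM; IC50 from lower concentrations; menadione as positive control; at least triplicate.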

T1 sequence (P14902 whole entry): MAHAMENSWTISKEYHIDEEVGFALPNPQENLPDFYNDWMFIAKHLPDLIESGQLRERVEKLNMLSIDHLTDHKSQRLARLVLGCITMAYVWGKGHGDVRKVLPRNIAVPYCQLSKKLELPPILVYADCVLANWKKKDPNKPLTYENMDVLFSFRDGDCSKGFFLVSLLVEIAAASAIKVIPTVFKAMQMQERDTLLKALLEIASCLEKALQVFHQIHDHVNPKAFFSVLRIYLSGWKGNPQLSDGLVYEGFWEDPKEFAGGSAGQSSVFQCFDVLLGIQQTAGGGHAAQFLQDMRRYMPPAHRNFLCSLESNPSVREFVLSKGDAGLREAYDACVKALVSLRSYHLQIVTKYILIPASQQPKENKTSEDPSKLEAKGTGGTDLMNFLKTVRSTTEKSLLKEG

Row | Ki (purified human IDO [1]) [µM] | IC50 (purified human IDO [2]) [µM] | inhibition at 100 µM (purified human IDO [2]) [%] | SMILES
1 | 85.3 | 46.5 ± 1.51 | 67.4 ± 2.53 | O=C1c2cccc(O)c2C(=O)c2c(O)cc(CO)cc21 [Compound 1, aloe emodin]
2 | – | – | 5.86 ± 3.08 | Cc1cc(=O)c2c(CO)cc(O)cc2o1 [Compound 10, 7-hydroxy-5-(hydroxymethyl)-2-methylchromone]
3 | – | – | 10.2 ± 1.75 | Cc1cc(O)cc(O)c1 [Compound 11, 5-methylresorcinol]
4 | – | 3.71 ± 1.26 | – | CC1=CC(=O)c2ccccc2C1=O [Menadione, reference compound]
